# Measured values from ChEMBL document CHEMBL1143958, “Synthesis of insecticidal fluorinated anthranilic diamides” (Bioorg Med Chem, 2008).
# Tested on: Aphis gossypii
# Test: Insecticidal activity against Aphis gossypii glover in cotton/melon plant assessed as mortality at 50 ppm
# Assay type: functional
# Settings: not given
# In short: (§1)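 Combined contact/systemic (CON/SYS) plant assay. Test compound applied to give good foliar and soil coverage, so both contact and soil systemic exposure occur. Aphis gossypii on cotton plants; Myzus persicae on radish plants 12–15 days old, treated the same way. Run in triplicate, rates 3–5× apart where possible. Units dried 1 h, capped, held 6 days at 19–21 °C and 50–70% RH.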
row,SMILES,Activity
1,CNC(=O)c1cc(F)cc(F)c1NC(=O)c1cc(Br)nn1-c1ncccc1Cl,85%

# Tested on: Myzus persicae
# Test: Insecticidal activity against Myzus persicae Sulzer in raddish plant assessed as mortality at 100 ppm
# Assay type: functional
# Settings: not given
# In short: as §1
row,SMILES,Activity
1,CNC(=O)c1cc(F)cc(Cl)c1NC(=O)c1cc(F)nn1-c1ncccc1Cl,65%

# Tested on: Aphis gossypii
# Test: Insecticidal activity against Aphis gossypii glover in cotton plant assessed as mortality at 250 ppm
# Assay type: functional
# Settings: not given
# In short: as §1
row,SMILES,Activity
1,CNC(=O)c1cc(F)cc(F)c1NC(=O)c1cc(F)nn1-c1ncccc1Cl,70%

# Tested on: Aphis gossypii
# Test: Insecticidal activity against Aphis gossypii glover in cotton/melon plant assessed as mortality at 100 ppm
# Assay type: functional
# Settings: not given
# In short: as §1
row,SMILES,Activity
1,CNC(=O)c1cc(F)cc(Cl)c1NC(=O)c1cc(F)nn1-c1ncccc1Cl,89%

# Tested on: Myzus persicae
# Test: Insecticidal activity against Myzus persicae Sulzer in raddish plant by combined contact/systemic plant assay
# Set-up: unit not given here
# Settings: not given
row,SMILES,EC50 lower 95% confidence limit
1,CNC(=O)c1cc(Cl)cc(Cl)c1NC(=O)c1cc(F)nn1-c1ncccc1Cl,15.9
2,CNC(=O)c1cc(F)cc(Cl)c1NC(=O)c1cc(Br)nn1-c1ncccc1Cl,4
3,CNC(=O)c1cc(Cl)cc(Cl)c1NC(=O)c1cc(C(F)(F)F)nn1-c1ncccc1Cl,2.7
4,CNC(=O)c1cc(Cl)cc(Cl)c1NC(=O)c1cc(Br)nn1-c1ncccc1Cl,1.4
5,CNC(=O)c1cc(Cl)cc(Cl)c1NC(=O)c1cc(C(F)(F)F)nn1-c1ncccc1F,1.5
6,CNC(=O)c1cc(Cl)cc(C)c1NC(=O)c1cc(Br)nn1-c1ncccc1F,8.7
7,CNC(=O)c1cc(F)cc(C)c1NC(=O)c1cc(C(F)(F)F)nn1-c1ncccc1Cl,6.7
8,CNC(=O)c1cc(F)cc(Cl)c1NC(=O)c1cc(C(F)(F)F)nn1-c1ncccc1Cl,7.2

# Tested on: Aphis gossypii
# Test: Insecticidal activity against Aphis gossypii glover in cotton/melon plant by combined contact/systemic plant assay
# Set-up: unit not given here
# Settings: not given
row,SMILES,EC50 upper 95% confidence limit
1,CNC(=O)c1cc(Cl)cc(Cl)c1NC(=O)c1cc(F)nn1-c1ncccc1Cl,8.9
2,CNC(=O)c1cc(F)cc(Cl)c1NC(=O)c1cc(Br)nn1-c1ncccc1Cl,4.7
3,CNC(=O)c1cc(Cl)cc(Cl)c1NC(=O)c1cc(C(F)(F)F)nn1-c1ncccc1Cl,3.5
4,CNC(=O)c1cc(Cl)cc(Cl)c1NC(=O)c1cc(Br)nn1-c1ncccc1Cl,2.4
5,CNC(=O)c1cc(Cl)cc(Cl)c1NC(=O)c1cc(C(F)(F)F)nn1-c1ncccc1F,16.3
6,CNC(=O)c1cc(Cl)cc(F)c1NC(=O)c1cc(Br)nn1-c1ncccc1Cl,9.5
7,CNC(=O)c1cc(Cl)cc(C)c1NC(=O)c1cc(Br)nn1-c1ncccc1F,6.4
8,CNC(=O)c1cc(F)cc(C)c1NC(=O)c1cc(Br)nn1-c1ncccc1Cl,18.5
9,CNC(=O)c1cc(F)cc(C)c1NC(=O)c1cc(C(F)(F)F)nn1-c1ncccc1Cl,201
10,CNC(=O)c1cc(F)cc(Cl)c1NC(=O)c1cc(C(F)(F)F)nn1-c1ncccc1Cl,8.1

# Tested on: Myzus persicae
# Test: Insecticidal activity against Myzus persicae Sulzer in raddish plant assessed as mortality at 250 ppm by systemic plant assay
# Assay type: functional
# Settings: not given
# In short: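 Systemic-only (SYS) plant assay on Myzus persicae. Formulated compound applied directly to the soil, avoiding any direct contact with the aphids. Percent mortality recorded at 250 ppm.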
row,SMILES,Activity
1,CNC(=O)c1cc(Cl)cc(Cl)c1NC(=O)c1cc(F)nn1-c1ncccc1Cl,2%
2,CNC(=O)c1cc(F)cc(Cl)c1NC(=O)c1cc(Br)nn1-c1ncccc1Cl,2%
3,CNC(=O)c1cc(Cl)cc(Cl)c1NC(=O)c1cc(Br)nn1-c1ncccc1F,29%
4,CNC(=O)c1cc(Cl)cc(Cl)c1NC(=O)c1cc(C(F)(F)F)nn1-c1ncccc1Cl,74%
5,CNC(=O)c1cc(Cl)cc(Cl)c1NC(=O)c1cc(Br)nn1-c1ncccc1Cl,22%
6,CNC(=O)c1cc(Cl)cc(Cl)c1NC(=O)c1cc(C(F)(F)F)nn1-c1ncccc1F,58%
7,CNC(=O)c1cc(Cl)cc(C)c1NC(=O)c1cc(Br)nn1-c1ncccc1F,29%
8,CNC(=O)c1cc(F)cc(C)c1NC(=O)c1cc(Br)nn1-c1ncccc1Cl,<80%
9,CNC(=O)c1cc(F)cc(C)c1NC(=O)c1cc(C(F)(F)F)nn1-c1ncccc1Cl,8%
10,CNC(=O)c1cc(F)cc(Cl)c1NC(=O)c1cc(C(F)(F)F)nn1-c1ncccc1Cl,100%
11,CNC(=O)c1cc(F)cc(F)c1NC(=O)c1cc(Br)nn1-c1ncccc1Cl,14%
12,CNC(=O)c1cc(Cl)cc(C)c1NC(=O)c1cc(Br)nn1-c1ncccc1Cl [CHLORANTRANILIPROLE],12%

# Tested on: Myzus persicae
# Test: Insecticidal activity against Myzus persicae Sulzer in raddish plant assessed as mortality at 50 ppm
# Assay type: functional
# Settings: not given
# In short: as §1
row,SMILES,Activity
1,CNC(=O)c1cc(F)cc(F)c1NC(=O)c1cc(F)nn1-c1ncccc1Cl,80%

# Tested on: Aphis gossypii
# Test: Insecticidal activity against Aphis gossypii glover in cotton/melon plant
# Assay type: functional, organism-based
# Settings: not given
# In short: as §1
row,SMILES,EC50
1,CNC(=O)c1cc(Cl)cc(Cl)c1NC(=O)c1cc(F)nn1-c1ncccc1Cl,6.2 ppm
2,CNC(=O)c1cc(Cl)cc(C)c1NC(=O)c1cc(F)nn1-c1ncccc1Cl,> 100 ppm
3,CNC(=O)c1cc(F)cc(Cl)c1NC(=O)c1cc(Br)nn1-c1ncccc1Cl,2.5 ppm
4,CNC(=O)c1cc(F)cc(F)c1NC(=O)c1cc(F)nn1-c1ncccc1Cl,< 250 ppm
5,CNC(=O)c1cc(Cl)cc(Cl)c1NC(=O)c1cc(Br)nn1-c1ncccc1F,< 2 ppm
6,CNC(=O)c1cc(Cl)cc(Cl)c1NC(=O)c1cc(C(F)(F)F)nn1-c1ncccc1Cl,2.1 ppm
7,CNC(=O)c1cc(Cl)cc(Cl)c1NC(=O)c1cc(Br)nn1-c1ncccc1Cl,1.6 ppm
8,CNC(=O)c1cc(F)cc(Cl)c1NC(=O)c1cc(F)nn1-c1ncccc1Cl,< 100 ppm
9,CNC(=O)c1cc(Cl)cc(Cl)c1NC(=O)c1cc(C(F)(F)F)nn1-c1ncccc1F,9.1 ppm
10,CNC(=O)c1cc(Cl)cc(F)c1NC(=O)c1cc(Br)nn1-c1ncccc1Cl,5.5 ppm
11,CNC(=O)c1cc(Cl)cc(C)c1NC(=O)c1cc(Br)nn1-c1ncccc1F,3.7 ppm
12,CNC(=O)c1cc(F)cc(C)c1NC(=O)c1cc(Br)nn1-c1ncccc1Cl,11.3 ppm
13,CNC(=O)c1cc(F)cc(C)c1NC(=O)c1cc(C(F)(F)F)nn1-c1ncccc1Cl,63.4 ppm
14,CNC(=O)c1cc(F)cc(Cl)c1NC(=O)c1cc(C(F)(F)F)nn1-c1ncccc1Cl,5.5 ppm
15,CNC(=O)c1cc(F)cc(F)c1NC(=O)c1cc(Br)nn1-c1ncccc1Cl,< 50 ppm
16,CNC(=O)c1cc(Cl)cc(C)c1NC(=O)c1cc(Br)nn1-c1ncccc1Cl [CHLORANTRANILIPROLE],3.1 ppm
17,O=[N+]([O-])/N=C1\NCCN1Cc1ccc(Cl)nc1 [IMIDACLOPRID],0.4 ppm

# Tested on: Myzus persicae
# Test: Insecticidal activity against Myzus persicae Sulzer in raddish plant
# Assay type: functional, organism-based
# Settings: not given
# In short: as §1
row,SMILES,EC50
1,CNC(=O)c1cc(Cl)cc(Cl)c1NC(=O)c1cc(F)nn1-c1ncccc1Cl,20.6 ppm
2,CNC(=O)c1cc(Cl)cc(C)c1NC(=O)c1cc(F)nn1-c1ncccc1Cl,> 300 ppm
3,CNC(=O)c1cc(F)cc(Cl)c1NC(=O)c1cc(Br)nn1-c1ncccc1Cl,7.8 ppm
4,CNC(=O)c1cc(F)cc(F)c1NC(=O)c1cc(F)nn1-c1ncccc1Cl,< 250 ppm
5,CNC(=O)c1cc(Cl)cc(Cl)c1NC(=O)c1cc(Br)nn1-c1ncccc1F,1.8 ppm
6,CNC(=O)c1cc(Cl)cc(Cl)c1NC(=O)c1cc(C(F)(F)F)nn1-c1ncccc1Cl,3.4 ppm
7,CNC(=O)c1cc(Cl)cc(Cl)c1NC(=O)c1cc(Br)nn1-c1ncccc1Cl,2.1 ppm
8,CNC(=O)c1cc(F)cc(Cl)c1NC(=O)c1cc(F)nn1-c1ncccc1Cl,< 100 ppm
9,CNC(=O)c1cc(Cl)cc(Cl)c1NC(=O)c1cc(C(F)(F)F)nn1-c1ncccc1F,3.4 ppm
10,CNC(=O)c1cc(Cl)cc(F)c1NC(=O)c1cc(Br)nn1-c1ncccc1Cl,> 300 ppm
11,CNC(=O)c1cc(Cl)cc(C)c1NC(=O)c1cc(Br)nn1-c1ncccc1F,11.3 ppm
12,CNC(=O)c1cc(F)cc(C)c1NC(=O)c1cc(Br)nn1-c1ncccc1Cl,> 300 ppm
13,CNC(=O)c1cc(F)cc(C)c1NC(=O)c1cc(C(F)(F)F)nn1-c1ncccc1Cl,30.8 ppm
14,CNC(=O)c1cc(F)cc(Cl)c1NC(=O)c1cc(C(F)(F)F)nn1-c1ncccc1Cl,9.2 ppm
15,CNC(=O)c1cc(F)cc(F)c1NC(=O)c1cc(Br)nn1-c1ncccc1Cl,< 250 ppm
16,CNC(=O)c1cc(Cl)cc(C)c1NC(=O)c1cc(Br)nn1-c1ncccc1Cl [CHLORANTRANILIPROLE],12.4 ppm
17,O=[N+]([O-])/N=C1\NCCN1Cc1ccc(Cl)nc1 [IMIDACLOPRID],0.3 ppm

# Tested on: Myzus persicae
# Test: Insecticidal activity against Myzus persicae Sulzer in raddish plant assessed as mortality at 250 ppm
# Assay type: functional
# Settings: not given
# In short: as §1
row,SMILES,Activity
1,CNC(=O)c1cc(F)cc(F)c1NC(=O)c1cc(F)nn1-c1ncccc1Cl,100%

# Tested on: Aphis gossypii
# Test: Insecticidal activity against Aphis gossypii glover in cotton/melon plant assessed as mortality at 2 ppm
# Assay type: functional
# Settings: not given
# In short: as §1
row,SMILES,Activity
1,CNC(=O)c1cc(Cl)cc(Cl)c1NC(=O)c1cc(Br)nn1-c1ncccc1F,89%

# Tested on: not listed separately
# Test: Lipophilicity, log P of the compound
# Assay type: physicochemical
# Settings: octanol/water
# In short: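 Measured by reversed-phase HPLC on a C18 column at 40 °C, 1.0 mL/min. Gradient over 5 min from 99% 5 mM ammonium acetate pH 7 to 99% 5 mM ammonium acetate in acetonitrile. logP read from a calibration curve of retention times for compounds with known shake-flask octanol–water values.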
row,SMILES,logP
1,CNC(=O)c1cc(Cl)cc(Cl)c1NC(=O)c1cc(F)nn1-c1ncccc1Cl,2.6
2,CNC(=O)c1cc(F)cc(Cl)c1NC(=O)c1cc(Br)nn1-c1ncccc1Cl,2.6
3,CNC(=O)c1cc(Cl)cc(Cl)c1NC(=O)c1cc(Br)nn1-c1ncccc1F,2.7
4,CNC(=O)c1cc(Cl)cc(Cl)c1NC(=O)c1cc(Br)nn1-c1ncccc1Cl,3
5,CNC(=O)c1cc(Cl)cc(F)c1NC(=O)c1cc(Br)nn1-c1ncccc1Cl,2.9
6,CNC(=O)c1cc(Cl)cc(C)c1NC(=O)c1cc(Br)nn1-c1ncccc1Cl [CHLORANTRANILIPROLE],3

# Tested on: Myzus persicae
# Test: Insecticidal activity against Myzus persicae Sulzer in raddish plant by combined contact/systemic plant assay
# Set-up: unit not given here
# Settings: not given
# Remark: another data set of the same source
row,SMILES,EC50 upper 95% confidence limit
1,CNC(=O)c1cc(Cl)cc(Cl)c1NC(=O)c1cc(F)nn1-c1ncccc1Cl,26.8
2,CNC(=O)c1cc(F)cc(Cl)c1NC(=O)c1cc(Br)nn1-c1ncccc1Cl,23.2
3,CNC(=O)c1cc(Cl)cc(Cl)c1NC(=O)c1cc(C(F)(F)F)nn1-c1ncccc1Cl,4.6
4,CNC(=O)c1cc(Cl)cc(Cl)c1NC(=O)c1cc(Br)nn1-c1ncccc1Cl,3.2
5,CNC(=O)c1cc(Cl)cc(Cl)c1NC(=O)c1cc(C(F)(F)F)nn1-c1ncccc1F,7
6,CNC(=O)c1cc(Cl)cc(C)c1NC(=O)c1cc(Br)nn1-c1ncccc1F,15.2
7,CNC(=O)c1cc(F)cc(C)c1NC(=O)c1cc(C(F)(F)F)nn1-c1ncccc1Cl,84.3
8,CNC(=O)c1cc(F)cc(Cl)c1NC(=O)c1cc(C(F)(F)F)nn1-c1ncccc1Cl,12.9

# Tested on: Aphis gossypii
# Test: Insecticidal activity against Aphis gossypii glover in cotton/melon plant by combined contact/systemic plant assay
# Settings: not given
# Remark: another data set of the same source
row,SMILES,EC50 lower 95% confidence limit
1,CNC(=O)c1cc(Cl)cc(Cl)c1NC(=O)c1cc(F)nn1-c1ncccc1Cl,4.4 ppm
2,CNC(=O)c1cc(F)cc(Cl)c1NC(=O)c1cc(Br)nn1-c1ncccc1Cl,1.1 ppm
3,CNC(=O)c1cc(Cl)cc(Cl)c1NC(=O)c1cc(C(F)(F)F)nn1-c1ncccc1Cl,1.4 ppm
4,CNC(=O)c1cc(Cl)cc(Cl)c1NC(=O)c1cc(Br)nn1-c1ncccc1Cl,0.9 ppm
5,CNC(=O)c1cc(Cl)cc(Cl)c1NC(=O)c1cc(C(F)(F)F)nn1-c1ncccc1F,5.8 ppm
6,CNC(=O)c1cc(Cl)cc(F)c1NC(=O)c1cc(Br)nn1-c1ncccc1Cl,3 ppm
7,CNC(=O)c1cc(Cl)cc(C)c1NC(=O)c1cc(Br)nn1-c1ncccc1F,2 ppm
8,CNC(=O)c1cc(F)cc(C)c1NC(=O)c1cc(Br)nn1-c1ncccc1Cl,7.2 ppm
9,CNC(=O)c1cc(F)cc(C)c1NC(=O)c1cc(C(F)(F)F)nn1-c1ncccc1Cl,26 ppm
10,CNC(=O)c1cc(F)cc(Cl)c1NC(=O)c1cc(C(F)(F)F)nn1-c1ncccc1Cl,4 ppm
